Source: ChEMBL document CHEMBL1130218, “Potent anandamide analogs: the effect of changing the length and branching of the end pentyl chain” (J Med Chem, 1997)
Calls of active or inactive are those of the source. The rule behind the calls is not given here.

Legend:
Cannabinoid receptor 1 [1] = molecular target: T1, Cannabinoid receptor 1 (Mus musculus, UniProt P47746); assay: Binding affinity for Cannabinoid receptor 1 in absence of phenylmethylsulfonyl fluoride (PMSF)
How it was run: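 Radioligand binding to P2 membranes (150 µg protein) in 50 mM Tris-HCl, 1 mM EDTA, 3 mM MgCl2, 5 mg/mL BSA; ethanolic stocks diluted, final ethanol ≤0.4%; no PMSF. 1 h at 30 °C; nonspecific binding with 1 µM CP-55,940; stopped with ice-cold buffer and rapid filtration through PEI-treated filters.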

Mus musculus [2] = species on record: Mus musculus; assay: Antinociception as measured from the tail - flick response (TF), in mice; Inactive; format: functional, organism-based
Mus musculus [3] = species on record: Mus musculus; assay: Ring immobility (RI) in mice; Inactive; format: functional, organism-based
How it was run: (§1)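 Same mice as temperature test; immediately after temperature reading, mice placed on 5.5 cm ring 16 cm high and motionless time over 5 min recorded; % immobility = time/300 s × 100. iv tail-vein dosing in ethanol:emulphor:saline 1:1:18.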

Mus musculus [4] = species on record: Mus musculus; assay: Hypothermia as measured from changes in rectal (RT) in mice; Inactive; format: functional, organism-based
How it was run: (§2)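 Separate group of mice; rectal temperature by thermistor probe inserted 25 mm before and 4 min after iv tail-vein injection (ethanol:emulphor:saline 1:1:18, 0.1 mL/10 g).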

Cannabinoid receptor 1 [5] = molecular target: T1, Cannabinoid receptor 1; assay: Binding affinity for Cannabinoid receptor 1 in presence of phenylmethylsulfonyl fluoride (PMSF)
How it was run: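 Radioligand binding to P2 membranes (150 µg protein) in 50 mM Tris-HCl, 1 mM EDTA, 3 mM MgCl2, 5 mg/mL BSA, with amidase inhibitor PMSF 50 µM; final ethanol ≤0.4%. 1 h at 30 °C; nonspecific binding with 1 µM CP-55,940; terminated with ice-cold buffer and rapid filtration through PEI-treated filters.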

Mus musculus [6] = species on record: Mus musculus; assay: Inhibition of spontaneous activity (SA) in mice; format: functional
How it was run: (§3)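 Measured in the same mice as tail-flick; iv tail-vein dosing in ethanol:emulphor:saline 1:1:18, 0.1 mL/10 g. Immediately after tail-flick (about 4 min post-injection) mice placed in individual photocell cages; beam interruptions over 16 beams counted for 10 min.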

Mus musculus [7] = species on record: Mus musculus; assay: Antinociception as measured from the tail - flick response (TF), in mice; format: functional
Mus musculus [8] = species on record: Mus musculus; assay: Ring immobility (RI) in mice; format: functional; how it was run: as §1
Mus musculus [9] = species on record: Mus musculus; assay: Inhibition of spontaneous activity (SA) in mice; Inactive; format: functional, organism-based; how it was run: as §3
Mus musculus [10] = species on record: Mus musculus; assay: Hypothermia as measured from changes in rectal (RT) in mice; format: functional; how it was run: as §2

T1 sequence (P47746 whole entry): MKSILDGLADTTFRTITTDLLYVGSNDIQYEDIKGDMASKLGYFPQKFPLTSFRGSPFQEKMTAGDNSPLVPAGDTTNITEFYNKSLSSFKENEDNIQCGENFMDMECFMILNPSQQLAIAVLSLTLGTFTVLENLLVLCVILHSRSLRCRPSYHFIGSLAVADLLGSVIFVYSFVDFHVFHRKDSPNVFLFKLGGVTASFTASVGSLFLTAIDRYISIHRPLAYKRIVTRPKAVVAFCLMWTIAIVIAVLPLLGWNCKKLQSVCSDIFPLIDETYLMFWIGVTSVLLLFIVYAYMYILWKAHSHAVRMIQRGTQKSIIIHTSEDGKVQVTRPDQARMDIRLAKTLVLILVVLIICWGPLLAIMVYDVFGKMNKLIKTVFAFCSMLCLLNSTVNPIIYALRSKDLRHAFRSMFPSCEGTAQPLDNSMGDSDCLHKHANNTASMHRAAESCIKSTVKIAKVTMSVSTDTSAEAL

SMILES | Ki (Cannabinoid receptor 1 [1]) | ED50 (Mus musculus [2]) | ED50 (Mus musculus [3]) | ED50 (Mus musculus [4]) | Ki (Cannabinoid receptor 1 [5]) | ED50 (Mus musculus [6]) | ED50 (Mus musculus [7]) | ED50 (Mus musculus [8]) | ED50 (Mus musculus [9]) | ED50 (Mus musculus [10])
CCCCC(C)(C)C/C=C\C/C=C\C/C=C\C/C=C\CCCC(=O)NCCO | 382 nM | inactive | inactive | inactive | 48 nM | 44.1 mg/kg | – | – | – | –
CCCCCCCCC/C=C\C/C=C\C/C=C\C/C=C\CCCC(=O)NCCO | 79 nM | – | – | inactive | 25 nM | 7.35 mg/kg | 14.4 mg/kg | 5.13 mg/kg | – | –
CCCCCC/C=C\C/C=C\C/C=C\C/C=C\CCCC(=O)NCCO | 3060 nM | inactive | inactive | inactive | 24 nM | – | – | – | inactive | –
CCCCCCC(C)(C)/C=C\C/C=C\C/C=C\C/C=C\CCCC(=O)NCCO | – | – | – | – | 7 nM | 2.17 mg/kg | 2.16 mg/kg | 1.17 mg/kg | – | 7.49 mg/kg
CCCCC/C=C\C/C=C\C/C=C\C/C=C\CCCC(=O)NCCO [ANANDAMIDE] | – | – | – | – | – | 17.9 mg/kg | 6.2 mg/kg | 19.1 mg/kg | – | 26.5 mg/kg
CCCCCCC(C)(C)/C=C\C/C=C\C/C=C\C/C=C\CCC(C)C(=O)NCCF (centres undefined) | – | – | – | – | 1 nM | 3.48 mg/kg | 0.86 mg/kg | 3.11 mg/kg | – | 3.6 mg/kg
CCCCCCCC/C=C\C/C=C\C/C=C\C/C=C\CCCC(=O)NCCO | 156 nM | inactive | – | – | 18 nM | – | – | – | inactive | –
CCCCCCC(C)/C=C\C/C=C\C/C=C\C/C=C\CCC(C)C(=O)NCCF (centres undefined) | – | – | – | – | 4.8 nM | 1.15 mg/kg | 1.3 mg/kg | 2.22 mg/kg | – | 0.08 mg/kg
CCCCCC(C)C/C=C\C/C=C\C/C=C\C/C=C\CCCC(=O)NCCO (centres undefined) | 51 nM | – | – | – | 11 nM | 6.22 mg/kg | 5.48 mg/kg | 5.29 mg/kg | – | 12.2 mg/kg
CCCCCCC/C=C\C/C=C\C/C=C\C/C=C\CCCC(=O)NCCO | 1780 nM | inactive | inactive | inactive | 55 nM | 20.4 mg/kg | – | – | – | –
CCCCCC(C)(C)C/C=C\C/C=C\C/C=C\C/C=C\CCC(C)C(=O)NCCF (centres undefined) | – | – | – | – | 7.7 nM | 3.14 mg/kg | 4.12 mg/kg | 11.4 mg/kg | – | 76.2 mg/kg
CCCCC/C=C\C/C=C\C/C=C\C/C=C\CCC(C)C(=O)NCCF (centres undefined) | 15 nM | – | – | – | 5.7 nM | 4.78 mg/kg | 6.99 mg/kg | 1.6 mg/kg | – | 2.73 mg/kg
CCCCCCCC/C=C\C/C=C\C/C=C\C/C=C\CCC(C)C(=O)NCCF (centres undefined) | – | – | – | inactive | 8.2 nM | 3.52 mg/kg | 15.3 mg/kg | 6.37 mg/kg | – | –
CCCCCC(C)(C)C/C=C\C/C=C\C/C=C\C/C=C\CCCC(=O)NCCO | 39 nM | – | – | – | 19 nM | 3.36 mg/kg | 57.3 mg/kg | 5.05 mg/kg | – | 9.38 mg/kg
CCCCCCCC(C)(C)/C=C\C/C=C\C/C=C\C/C=C\CCC(C)C(=O)NCCF (centres undefined) | – | – | – | inactive | 14 nM | 20.3 mg/kg | 12.8 mg/kg | 33.3 mg/kg | – | –
CCCCCC(C)C/C=C\C/C=C\C/C=C\C/C=C\CCC(C)C(=O)NCCF (centres undefined) | – | – | – | – | 3.3 nM | 2.09 mg/kg | 4.08 mg/kg | 2.67 mg/kg | – | 0.24 mg/kg
CCCCCc1cc(O)c2c(c1)OC(C)(C)C1CCC(C)=C[C@@H]21 (single isomer, unassigned) [DRONABINOL] | – | – | – | – | – | 1 mg/kg | 1.4 mg/kg | 1.5 mg/kg | – | 1.4 mg/kg
